Assay outcomes from PubChem BioAssay.
Scp-1 inhibitor – Scp-1 phosphatase inhibitors, primary screen, biochemical, colorimetric, uHTS; Carboxy-terminal domain RNA polymerase II polypeptide A small phosphatase 1 (Homo …; Recombinant Scp1, phosphopeptide, malachite green phosphate absorbance; inhibition, % at 20 µM; 0.88% of 340,000 active; AID 493091, 2011;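 active = inhibition above about 50% at 20 µM, limit read from the data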;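 note: plate controls were DMSO wells with enzyme for no effect and wells lacking enzyme for full effect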
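Assay system: SCP-1 catalytic fragment, aa 76-261 | Buffer or medium: Tris acetate buffer pH 5.5 with MgCl2 and Tween-20 | Compound: One concentration, 20 µM, with 1.0% DMSO | Also added: Phospho 17-mer peptide substrate | Signal: Absorbance at 630 nm | Incubation: 45 min enzyme reaction at room temperature | Measure: % inhibition of SCP-1 phosphate liberation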
STEP block – STEP phosphatase inhibitors, primary screen, biochemical, fluorescence intensity, uHTS; Tyrosine-protein phosphatase non-receptor type 5 (Homo sapiens), P54829; recombinant STEP, OMFP fluorogenic substrate; inhibition, % at 20 µM; 0.25% of 360,000 active;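 active = inhibition at 20 µM, scaled per plate between control wells, above about 37%, limit read from the data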;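 note: 0% = DMSO with enzyme and substrate and 100% = substrate only without enzyme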
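System: STEP phosphatase, cell-free reaction; Buffer or medium: Bis-Tris pH 6.0 buffer with DTT, detergent; Incubation: 20 min at room temperature, dark; Measured by: fluorescence, 480/540 nm.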
SUMO1 PPI mod – modulators of SUMO1 protein-protein interactions, primary screen, biochemical, uHTS | Small ubiquitin-related modifier 1 (Homo sapiens), P63165 | SUMO1 binding to a labelled peptide, TR-FRET, 1 h | inhibition, % at 20 µM | 0.33% of 360,000 active | AID 602429, 2012; in the data active = inhibition above about 37%
DSG3 Ab inh – inhibitors of pemphigus antibody binding to DSG3, primary screen, biochemical, bead-based, flow cytometry, scFv-GFP; Desmoglein-3 (Homo sapiens), P32926; DSG3-coupled beads, scFv-anti-DSG3-GFP binding; stronger effect = lower value; binding (percent of control), % at 10 µM; 0.48% of 310,000 active; AID 588358, 2011;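 active = binding more than 3 SD below its plate's average and above zero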;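 note: hits lower antibody fragment binding to DSG3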
Target sequence (P32926 whole entry, looked up, the tested form may be a part): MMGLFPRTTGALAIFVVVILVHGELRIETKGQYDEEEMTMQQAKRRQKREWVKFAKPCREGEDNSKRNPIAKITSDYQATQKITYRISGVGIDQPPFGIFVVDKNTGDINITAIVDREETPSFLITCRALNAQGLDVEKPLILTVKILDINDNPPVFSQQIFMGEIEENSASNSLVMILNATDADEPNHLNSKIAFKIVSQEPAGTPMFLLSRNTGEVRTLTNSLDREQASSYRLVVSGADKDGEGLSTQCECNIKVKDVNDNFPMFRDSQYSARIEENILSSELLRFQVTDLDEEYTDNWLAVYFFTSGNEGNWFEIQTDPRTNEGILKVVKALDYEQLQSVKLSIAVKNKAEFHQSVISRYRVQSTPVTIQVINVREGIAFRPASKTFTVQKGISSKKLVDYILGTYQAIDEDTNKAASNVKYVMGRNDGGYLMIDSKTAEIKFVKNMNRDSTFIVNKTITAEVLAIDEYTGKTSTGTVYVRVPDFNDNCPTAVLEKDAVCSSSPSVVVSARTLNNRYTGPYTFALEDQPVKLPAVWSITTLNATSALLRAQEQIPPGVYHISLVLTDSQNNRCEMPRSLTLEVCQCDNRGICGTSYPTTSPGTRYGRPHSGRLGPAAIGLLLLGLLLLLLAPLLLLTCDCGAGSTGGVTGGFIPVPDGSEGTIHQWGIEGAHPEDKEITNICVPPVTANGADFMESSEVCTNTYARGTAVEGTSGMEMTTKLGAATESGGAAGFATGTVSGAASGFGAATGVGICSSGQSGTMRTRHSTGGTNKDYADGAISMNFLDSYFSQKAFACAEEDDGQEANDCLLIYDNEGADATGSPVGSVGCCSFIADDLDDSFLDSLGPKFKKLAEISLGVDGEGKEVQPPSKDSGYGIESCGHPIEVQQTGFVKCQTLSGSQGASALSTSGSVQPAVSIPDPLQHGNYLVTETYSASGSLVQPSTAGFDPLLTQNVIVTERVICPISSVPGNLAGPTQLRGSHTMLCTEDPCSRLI
LMPTP inh – LMPTP phosphatase inhibitors, primary screen, biochemical, fluorescence intensity, uHTS; recombinant LMPTP-A, OMFP fluorogenic substrate; inhibition, % at 20 µM; 0.22% of 360,000 active; AID 651560, 2012;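 active = compounds that cut the enzyme signal by at least half of the control window in the single-dose screen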;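 note: plate controls were DMSO wells with enzyme plus substrate for no effect and substrate without enzyme for full effect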
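material = LMPTP-A | quantity = 0.625 nM enzyme | reagent = OMFP substrate, 400 µM final | buffer or medium = Bis-Tris pH 6.0, DTT, detergent | detection = endpoint fluorescence intensity from OMFP dephosphorylation | dosing = single 20 µM dose | read-out basis = % inhibition relative to no-enzyme and uninhibited control wells | control set = no-enzyme and uninhibited controls | timing = 50 min at room temperature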
* hit, by the source's call; ? = inconclusive; nt = no result shown. The list is not random: actives were taken first. Their share in the collection is about 1.7%.

SMILES	Scp-1 inhibitor	STEP block	SUMO1 PPI mod	DSG3 Ab inh	LMPTP inh
Cc1ccc(N2C(=O)NC(=O)/C(=C\c3cc(C)n(-c4cc(C(=O)O)cc(C(=O)O)c4)c3C)C2=O)cc1	51*	5	12	100	-1
Clc1ccc(C2NCCc3[nH]cnc32)cc1 (configuration not stated)	-11	2	41*	97	-2
COc1ccc(P2(=O)Nc3ccccc3N2)cc1	55*	11	-4	104	1
O=c1c2ccccc2[se]n1-c1ccccc1	101*	-3	-7	-13	0
C[C@]12CC[C@H](O)CC1=CCC1C2CC[C@@]2(C)C1C[C@@H]1CC(=O)O[C@@H]12 (some centres not stated)	1	3	5	91	-1
O=C(CCNC(=O)N1C[C@H]2C[C@@H](C1)c1cccc(=O)n1C2)Nc1ccc(F)cc1	4	-1	1	80*	0
C=Cc1cc(OC)c2c(c1)c(=O)oc1c2cc(OC)c2c(O)ccc(C3OC(C)C(O)C(C)(O)C3O)c21 (configuration not stated)	81*	8	48*	91	11
Cc1ccsc1/C=C1\C(=O)NC(=S)N(C)C1=O	6	1	7	107	-1
O=C1NC(=O)C(=Cc2ccc(-c3ccc(Cl)cc3)o2)C(=O)N1	0	7	3	72*	-1
COc1ccc2c3c1OC1C(O)C=CC4[C@@H](C2)N(C)CC[C@]314 (some centres not stated)	-3	-1	0	100	0
CSCCC(c1nnnn1C1CCCCC1)N1CCC2(CC1)C(=O)NCN2c1ccccc1 (configuration not stated)	nt	0	6	nt	0
CCN(CC)CCOC(=O)C(O)(c1ccccc1)c1ccccc1	-14	0	8	117	-2
COc1ccc(C(CC(C)=O)c2c(O)c3ccccc3oc2=O)cc1OC (configuration not stated)	nt	0	8	104	-1
COC(=O)C1=C(c2ccc3ccccc3c2)C[C@@H]2CC[C@H]1N2C(=O)NCC1CC1	-2	1	1	98	-1
CC(C)OC(=O)c1c(N)n(Cc2ccco2)c2nc3ccccc3nc12	-5	2	4	?	-2
CN1C(=O)/C(=C/C=C/c2ccco2)C(=O)NC1=S	98*	36	54*	19*	12
CC(C)CCNC(=O)c1c(N)n(Cc2ccc3c(c2)OCO3)c2nc3ccccc3nc12	0	-1	4	88	7
COc1ccc(Cn2c(N)c(C(=O)NCc3ccco3)c3nc4ccccc4nc32)cc1OC	1	4	36*	97	13
CCN1C[C@@]2(COC)C3[C@@H](OC)[C@H]4[C@@H]1[C@@]3(C1C[C@@]3(O)[C@H](OC(=O)c5ccccc5)C1[C@]4(OC(C)=O)[C@@H](O)[C@H]3OC)[C@@H](OC)C[C@H]2O (some centres not stated)	-9	4	1	nt	-2
O=C1CC=C2C3CC4N(CCC45c4cc(O)c(O)cc4N1C25)CC3=CCBr (configuration not stated)	12	84*	111*	54*	77*
N#CC(C#N)=NNc1ccc(S(N)(=O)=O)cc1	12	2	31	82	57*
O=C(NC1CC2CCCC(C1)N2)c1ccccc1 (configuration not stated)	-6	-2	0	122	-2
C#CC1(O)CCC2C3CCC4=C/C(=N/OCC(=O)NCC(=O)NC(C(=O)O)C(C)C)CC[C@]4(C)C3CC[C@@]21C (some centres not stated)	0	-1	6	97	5
CC(O)C1C=CC=CC(=O)OC2CC3OC4C5OC5(C)C(O)CC4(COC(=O)C(O)C(C)CCO1)C2(C)C31CO1 (configuration not stated)	7	-2	-9	74*	-2
COc1ccc(OC)c(N2C(=O)/C(=C/c3ccco3)C(=O)NC2=S)c1	89*	nt	nt	nt	nt
CCN(CC(=O)Nc1ccc(NC(C)=O)cc1)C(=O)CSC(c1ccccc1)c1ccccc1	-2	-2	3	nt	1
CN1CCC(n2nccc2N)CC1	-6	-1	43*	97	-9
